NS3 helicase inh: HCV NS3 helicase inhibition; NS3 helicase DNA unwinding, Cy5 molecular beacon fluorescence; inhibition, % at 10.9 µM; 290,000 compounds, 0.56% hits;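 active = inhibition above the mean of all tested compounds plus 3 SD, set per campaign, cut at about 35% in these data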;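 also: 0% = DMSO wells and 100% = thioflavine S control wells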
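Compound dosing – single dose, 10.9 µM nominal final, DMSO 0.8% final · System – NS3 helicase fragment of HCV · Buffer or medium – MOPS pH 6.5, MgCl2, DTT, Tween20, BSA · Signal – Cy5 beacon fluorescence read at start and 1 h · Also added – annealed dual-labelled DNA beacon duplex, ATP-started · Schedule – 1 h at 25 °C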
PP5 inh: inhibitors of human protein phosphatase 5 (PP5). inhibition, % at 6.7 µM. purified PP5c, OMFP substrate fluorescence. P53041. 320,000 compounds, 0.18% hits. AID 1987;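 active = inhibition above the campaign's mean inhibition across all tested compounds plus 3 SD, cut at about 9.5% in these data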;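 also: 0% = DMSO only and 100% = 100 µM cantharidin control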
Target sequence (P53041 whole entry, looked up): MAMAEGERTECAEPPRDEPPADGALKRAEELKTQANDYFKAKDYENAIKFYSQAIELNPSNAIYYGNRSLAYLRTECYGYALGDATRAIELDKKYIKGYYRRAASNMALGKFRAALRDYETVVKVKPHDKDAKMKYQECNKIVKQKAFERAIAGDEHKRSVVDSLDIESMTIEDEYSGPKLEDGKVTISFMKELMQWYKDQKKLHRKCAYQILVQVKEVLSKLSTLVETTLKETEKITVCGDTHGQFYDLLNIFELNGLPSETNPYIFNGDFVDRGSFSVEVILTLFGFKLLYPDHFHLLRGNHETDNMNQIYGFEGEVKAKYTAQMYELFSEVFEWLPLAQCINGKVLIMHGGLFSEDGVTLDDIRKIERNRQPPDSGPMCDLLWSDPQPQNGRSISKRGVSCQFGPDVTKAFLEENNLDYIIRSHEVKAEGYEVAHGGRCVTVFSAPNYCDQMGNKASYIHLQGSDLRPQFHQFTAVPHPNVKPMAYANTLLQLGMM
PP1 counter: blocks human PP1-alpha phosphatase, a PP5 counter-screen | P62136 | purified PP1alpha, OMFP fluorescence | inhibition, % at 6.7 µM | 320,000 compounds, 0.9% hits;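 active = inhibition above the mean inhibition of all tested compounds plus 3 SD, computed separately for each screening campaign, cut at about 15% in these data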
HIF act: HIF pathway transcriptional activation | U2OS HRE-luciferase reporter, luminescence; normalized: DMSO 0%, desferrioxamine 100% | activation, % at 7.5 µM (by protocol) | 300,000 compounds, 0.32% hits | AID 1910;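 active = mean activation of at least 10% of the iron chelator positive control signal, with at least half of replicates also reaching 10%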
FID counter: counter-screen for HCV NS3 helicase inhibitors: DNA intercalator displacement; DNA fluorescent intercalator displacement, fluorescence; AID 1845; 290,000 compounds, 0.17% hits; inhibition, % at 7.9 µM; in the data active = inhibition above about 37%;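 also: 0% = vehicle and 100% = reference compound; higher means more ethidium bromide displaced from hairpin DNA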
Starred values were filed as active, the others as inactive; nt = no result given; ! = repeats disagree. This is a sample that favours compounds with a hit; in the whole collection about 1.9% have one here.

SMILES | NS3 helicase inh | PP5 inh | PP1 counter | HIF act | FID counter
COc1ccc(Cc2nnc(NC(=O)c3cc(OC)c(OC)c(OC)c3)s2)cc1 | -6 | -1 | -4 | 2 | -19
Cc1cc2nc(C)n(CCCNC(=O)Nc3ccc(F)cc3)c2cc1C | -10 | 2 | -4 | 0 | 1
CC(C)COc1cccc(C(=O)NNC(=O)C2COc3ccccc3O2)c1 (stereo not given) | -8 | 1 | -1 | 26* | -14
CCOc1ccc(C(=O)NCC2CCCO2)cc1OCC (stereo not given) | -7 | 1 | -1 | 11* | -1
CCOc1cc2[nH]c(=S)n(CCOC)c(=O)c2cc1OCC | -4 | 3 | 1 | -1 | -6
CNNC(=O)C(C)NC(=O)c1ccc(Br)cc1 (stereo not given) | 1 | 3 | 1 | 38* | -1
CSc1ccccc1NC(=O)c1cc(-c2cccnc2)nc2ccc(Br)cc12 | -6 | 5 | 17* | -2 | -2
Cc1ccc(Oc2nnc(-c3cccs3)c3ccccc23)cc1 | 3 | 2 | 0 | 0 | 0
COc1ccc(S(=O)(=O)N2CCOC2CNC(=O)C(=O)NCc2ccc3c(c2)OCO3)cc1OC (stereo not given) | -3 | 1 | 2 | 219* | -35
COc1ccc(-c2nnnn2-c2ccc(F)cc2F)cc1 | -1 | 3 | 0 | 0 | -6
CCNC(=O)c1c(O)c2ccccc2[nH]c1=O | 6 | -1 | -4 | 0 | 0
COc1cc(N/N=C/c2ccccc2O)ncn1 | 13 | 1 | 2 | 10* | -7
O=C(C1=C(O)C(=O)N(CCN2CCOCC2)C1c1ccc([N+](=O)[O-])cc1)c1cc2ccccc2o1 (stereo not given) | 12 | 1 | 14 | 0 | -59
Cc1nn(CC(=O)NCCCN2CCCCC2)c(=O)c2cc(-c3ccccc3)nn12 | -7 | 2 | 0 | 0 | 22
CCOc1cc(CNCCc2ccc(S(N)(=O)=O)cc2)ccc1OCc1ccc(Cl)cc1 | -91 | 3 | 6 | -4 | 37*
CC(Sc1nnc(COc2ccc([N+](=O)[O-])cc2)n1-c1ccccc1)C(=O)O (stereo not given) | 2 | -2 | -5 | 0 | -25
CCOC(=O)C1=C(O)C(=O)N(c2ccc(S(N)(=O)=O)cc2)C1c1ccc(Cl)cc1 (stereo not given) | 14 | 2 | 12 | 0 | -14
Cc1ccc(C)c(C(=O)COC(=O)CN2C(=O)C3C4CCC(C4)C3C2=O)c1 (stereo not given) | 5 | 2 | 1 | 0 | -34
Cc1ccc(-n2c(SCC(=O)Nc3ccc4c5c(cccc35)CC4)nc(O)cc2=O)cc1 | 29 | 2 | 16* | 0 | -16
C#CCOCCOCCOCCNc1nc(N2CCN(C(=O)[C@H](Cc3cc4ccccc4[nH]3)n3cc([C@@H](N)C(C)CC)nn3)CC2)nc(N2CCN(C(=O)[C@H](Cc3cc4ccccc4[nH]3)n3cc([C@@H](N)CC(C)C)nn3)CC2)n1 (stereo not given in full) | -74 | 1 | 19* | 1 | 41*
O=C(O)c1ccc(NC(=O)C2C3CCC(C3)C2C(=O)O)cc1 (stereo not given) | 1 | 2 | -3 | 0 | 0
O=C(NC(=S)Nc1ccccc1)c1cc(-c2ccccc2)nc2ccccc12 | 1 | 1 | 4 | 2 | -12
CCCC(CCC)C(=O)Nc1ccc2c(c1)N(C(=O)CN1CCN(C)CC1)c1ccccc1CC2 | -56 | 3 | 1 | -7 | 49*
S=C(NCCCN1CCOCC1)Nc1cccc(-c2nnc3n2CCCCC3)c1 | 1 | -2 | -2 | 0 | -3
CCOc1nc(C)cc(C)c1S(=O)(=O)c1cccc(Cl)c1 | 22 | -3 | 9 | 3 | -25
SMILES | NS3 helicase inh | PP5 inh | PP1 counter | HIF act | FID counter
O=C(CCCN1C(=O)/C(=C\c2ccco2)SC1=S)Nc1ccc2ccccc2c1 | 21 | 2 | 3 | 1 | -5
O=C(NC(=S)Nc1ccccn1)c1cc(-c2ccccc2)nc2ccccc12 | -1 | 0 | 3 | 184* | -8
Nc1ccc(N2CCCCC2)c2nonc12 | 2 | 11* | 17* | 1 | 0
O=C(Nc1nc(-c2ccccc2)nc2ccccc12)c1ccc(F)cc1 | -1 | 2 | 16* | 0 | -3
Cc1cccc2c(C(=O)N3CCN(c4ccccn4)CC3)cc(-c3cccc(Br)c3)nc12 | -9 | 1 | 15* | 0 | -37
O=C(CNC(=O)c1ccc([N+](=O)[O-])cc1)N/N=C\c1ccc(OC(=O)c2ccccc2)cc1 | 4 | -1 | 16* | -3 | 0
CC(=O)c1cc(CN2CCN(Cc3ccccc3)C(CCO)C2)cs1 (stereo not given) | 6 | 2 | -5 | 1 | 0
